Source: ChEMBL document CHEMBL1955761, “Privileged scaffolds or promiscuous binders: a comparative study on rhodanines and related heterocycles in medicinal chemistry” (J Med Chem, 2012)
Calls of active or inactive are those of the source.

Columns and labels:
Dengue virus = assay: Inhibition of Dengue virus NS2B-NS3 protease using Abz-NleKRRS-3-(NO2)Y as substrate at 50 uM preincubated for 15 mins measured every sec for 15 mins by fluorimetric analysis
Prothrombin (Bos taurus) = Prothrombin (Bos taurus) (UniProt P00735); assay: Inhibition of bovine plasma thrombin using Boc-Val-Pro-Arg-AMC as substrate at 25 uM preincubated for 15 mins measured after 10 mins by fluorimetric assay
Summary of the method: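 Purchased bovine plasma thrombin at 10 nM final, preincubated 15 min with 25 μM inhibitor; reaction started with 50 μM substrate. Buffer 50 mM Tris-HCl pH 7.5, 150 mM NaCl, 0.05% Tween 20. Triplicate, averaged.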

Escherichia coli [1] = assay: Inhibition of Escherichia coli MurA using PEP as substrate assessed as inorganic phosphate release at 25 uM preincubated for 10 mins measured after 60 mins […]
Escherichia coli [2] = assay: Inhibition of Escherichia coli MetAP at 10 uM after 15 mins by fluorescence analysis

## O=C1NC(=O)/C(=C/c2ccc3ccccc3c2)S1
Dengue virus
  inhibition: inactive
Prothrombin (Bos taurus)
  inhibition: 19%
Escherichia coli [1]
  inhibition: inactive
Escherichia coli [2]
  inhibition: inactive

## O=C1NC(=O)/C(=C/c2ccc(Cl)s2)S1
Dengue virus
  inhibition: 11%
Prothrombin (Bos taurus)
  inhibition: 29%
Escherichia coli [1]
  inhibition: 38%
Escherichia coli [2]
  inhibition: inactive

## CC(=O)n1cc(/C=C2\SC(=O)NC2=O)c2ccccc21
Dengue virus
  inhibition: 11%
Prothrombin (Bos taurus)
  inhibition: inactive
Escherichia coli [1]
  inhibition: inactive
Escherichia coli [2]
  inhibition: inactive

## O=C1NC(=O)/C(=C/c2cccs2)S1
Dengue virus
  inhibition: 11%
Prothrombin (Bos taurus)
  inhibition: 24%
Escherichia coli [1]
  inhibition: 30%
Escherichia coli [2]
  inhibition: 11%

## CCCCC/C=C1\NC(=S)NC1=O
Dengue virus
  inhibition: 18%
Prothrombin (Bos taurus)
  inhibition: 16%
Escherichia coli [1]
  inhibition: 17%
Escherichia coli [2]
  inhibition: 27%

## O=C1NC(=S)N/C1=C\c1cc2ccccc2[nH]1
Dengue virus
  inhibition: 44%
Prothrombin (Bos taurus)
  inhibition: 23%
Escherichia coli [1]
  inhibition: 15%
Escherichia coli [2]
  inhibition: inactive

## O=C1NC(=O)C(Cc2cccs2)N1 (stereo not given)
Dengue virus
  inhibition: inactive
Prothrombin (Bos taurus)
  inhibition: inactive
Escherichia coli [1]
  inhibition: inactive
Escherichia coli [2]
  inhibition: inactive

## O=C1NC(=O)/C(=C/c2ccco2)S1
Dengue virus
  inhibition: 20%
Prothrombin (Bos taurus)
  inhibition: 19%
Escherichia coli [1]
  inhibition: 41%
Escherichia coli [2]
  inhibition: inactive

## CCC/C=C/C1NC(=S)NC1=O (stereo not given)
Dengue virus
  inhibition: inactive
Prothrombin (Bos taurus)
  inhibition: 14%
Escherichia coli [1]
  inhibition: 77%
Escherichia coli [2]
  inhibition: 19%

## CC(=O)n1cc(/C=C2\SC(=S)NC2=O)c2ccccc21
Dengue virus
  inhibition: 46%
Prothrombin (Bos taurus)
  inhibition: 31%
Escherichia coli [1]
  inhibition: 18%
Escherichia coli [2]
  inhibition: inactive

## O=C1NC(=S)S/C1=C\c1cc(Br)cs1
Dengue virus
  inhibition: 47%
Prothrombin (Bos taurus)
  inhibition: 21%
Escherichia coli [1]
  inhibition: 18%
Escherichia coli [2]
  inhibition: inactive

## O=C1NC(=S)S/C1=C\c1ccc([N+](=O)[O-])cc1
Dengue virus
  inhibition: 46%
Prothrombin (Bos taurus)
  inhibition: 25%
Escherichia coli [1]
  inhibition: 65%
Escherichia coli [2]
  inhibition: 11%

## COc1ccc(/C=C2\SC(=S)NC2=O)cc1OC
Dengue virus
  inhibition: 50%
Prothrombin (Bos taurus)
  inhibition: 29%
Escherichia coli [1]
  inhibition: inactive
Escherichia coli [2]
  inhibition: inactive

## C/C(=C1/NC(=S)NC1=O)c1ccccc1
Dengue virus
  inhibition: inactive
Prothrombin (Bos taurus)
  inhibition: 21%
Escherichia coli [1]
  inhibition: 24%
Escherichia coli [2]
  inhibition: 14%

## O=C1NC(=S)S/C1=C\c1ccc(Cl)s1
Dengue virus
  inhibition: 54%
Prothrombin (Bos taurus)
  inhibition: 27%
Escherichia coli [1]
  inhibition: 13%
Escherichia coli [2]
  inhibition: inactive

## CCCC/C=C1\NC(=S)NC1=O
Dengue virus
  inhibition: 25%
Prothrombin (Bos taurus)
  inhibition: 14%
Escherichia coli [1]
  inhibition: 11%
Escherichia coli [2]
  inhibition: 66%

## COc1ccccc1/C=C1\SC(=S)NC1=O
Dengue virus
  inhibition: 33%
Prothrombin (Bos taurus)
  inhibition: 11%
Escherichia coli [1]
  inhibition: 10%
Escherichia coli [2]
  inhibition: inactive

## O=C1CSC(=S)N1
Dengue virus
  inhibition: 14%
Prothrombin (Bos taurus)
  inhibition: inactive
Escherichia coli [1]
  inhibition: inactive
Escherichia coli [2]
  inhibition: inactive

## O=C1NC(=S)S/C1=C\c1cccs1
Dengue virus
  inhibition: 44%
Prothrombin (Bos taurus)
  inhibition: 18%
Escherichia coli [1]
  inhibition: inactive
Escherichia coli [2]
  inhibition: inactive

## O=C1NC(=S)NC1Cc1ccc(O)c(O)c1 (stereo not given)
Dengue virus
  inhibition: 15%
Prothrombin (Bos taurus)
  inhibition: inactive
Escherichia coli [1]
  inhibition: 63%
Escherichia coli [2]
  inhibition: 73%

## Cn1cc(/C=C2\SC(=S)NC2=O)c2ccccc21
Dengue virus
  inhibition: 45%
Prothrombin (Bos taurus)
  inhibition: 27%
Escherichia coli [1]
  inhibition: 18%
Escherichia coli [2]
  inhibition: 12%

## CC(=O)N1C(=S)NC(=O)[C@@H]1CCCCN
Dengue virus
  inhibition: inactive
Prothrombin (Bos taurus)
  inhibition: inactive
Escherichia coli [1]
  inhibition: 12%
Escherichia coli [2]
  inhibition: inactive

## O=C1NC(=S)S/C1=C\c1ccc(O)cc1
Dengue virus
  inhibition: 47%
Prothrombin (Bos taurus)
  inhibition: 34%
Escherichia coli [1]
  inhibition: 24%
Escherichia coli [2]
  inhibition: inactive

## COc1ccc(/C=C/C=C2\SC(=S)NC2=O)cc1
Dengue virus
  inhibition: 51%
Prothrombin (Bos taurus)
  inhibition: 20%
Escherichia coli [1]
  inhibition: 62%
Escherichia coli [2]
  inhibition: 12%

## O=C1NC(=O)/C(=C/c2ccc(Br)s2)S1
Dengue virus
  inhibition: inactive
Prothrombin (Bos taurus)
  inhibition: 19%
Escherichia coli [1]
  inhibition: 62%
Escherichia coli [2]
  inhibition: 12%

## Cn1cc(/C=C2\SC(=O)NC2=O)c2ccccc21
Dengue virus
  inhibition: 41%
Prothrombin (Bos taurus)
  inhibition: 25%
Escherichia coli [1]
  inhibition: inactive
Escherichia coli [2]
  inhibition: inactive

## O=C1NC(=S)S/C1=C\c1ccc(Br)s1
Dengue virus
  inhibition: 50%
Prothrombin (Bos taurus)
  inhibition: 22%
Escherichia coli [1]
  inhibition: 21%
Escherichia coli [2]
  inhibition: inactive

## O=C1NC(=S)S/C1=C\C=C\c1ccco1
Dengue virus
  inhibition: 26%
Prothrombin (Bos taurus)
  inhibition: 28%
Escherichia coli [1]
  inhibition: 94%
Escherichia coli [2]
  inhibition: 14%

## Cc1ccc(/C=C2\NC(=O)NC2=O)cc1
Dengue virus
  inhibition: inactive
Prothrombin (Bos taurus)
  inhibition: inactive
Escherichia coli [1]
  inhibition: inactive
Escherichia coli [2]
  inhibition: 11%

## NCCCC[C@@H]1NC(=S)NC1=O
Dengue virus
  inhibition: 11%
Prothrombin (Bos taurus)
  inhibition: inactive
Escherichia coli [1]
  inhibition: inactive
Escherichia coli [2]
  inhibition: inactive

## O=C1NC(=O)/C(=C/c2c(F)c(F)c(F)c(F)c2F)S1
Dengue virus
  inhibition: 12%
Prothrombin (Bos taurus)
  inhibition: inactive
Escherichia coli [1]
  inhibition: inactive
Escherichia coli [2]
  inhibition: inactive

## COc1ccccc1/C=C1\NC(=O)NC1=O
Dengue virus
  inhibition: 18%
Prothrombin (Bos taurus)
  inhibition: inactive
Escherichia coli [1]
  inhibition: inactive
Escherichia coli [2]
  inhibition: inactive

## O=C1NC(=S)N/C1=C\c1ccccn1
Dengue virus
  inhibition: 47%
Prothrombin (Bos taurus)
  inhibition: 38%
Escherichia coli [1]
  inhibition: 13%
Escherichia coli [2]
  inhibition: 95%

## O=C1NC(=S)N[C@H]1Cc1ccccc1
Dengue virus
  inhibition: inactive
Prothrombin (Bos taurus)
  inhibition: inactive
Escherichia coli [1]
  inhibition: 17%
Escherichia coli [2]
  inhibition: 12%

## NC(=O)CC[C@@H]1NC(=S)NC1=O
Dengue virus
  inhibition: 10%
Prothrombin (Bos taurus)
  inhibition: inactive
Escherichia coli [1]
  inhibition: 25%
Escherichia coli [2]
  inhibition: inactive

## O=C1NC(=S)N[C@@H]1Cc1ccccc1
Dengue virus
  inhibition: 14%
Prothrombin (Bos taurus)
  inhibition: 12%
Escherichia coli [1]
  inhibition: 11%
Escherichia coli [2]
  inhibition: inactive

## O=C1NC(=O)/C(=C/c2ccc([N+](=O)[O-])cc2)S1
Dengue virus
  inhibition: inactive
Prothrombin (Bos taurus)
  inhibition: inactive
Escherichia coli [1]
  inhibition: inactive
Escherichia coli [2]
  inhibition: 13%

## Cn1cc(/C=C2\NC(=S)NC2=O)c2ccccc21
Dengue virus
  inhibition: 50%
Prothrombin (Bos taurus)
  inhibition: 22%
Escherichia coli [1]
  inhibition: 16%
Escherichia coli [2]
  inhibition: inactive

## COc1ccc(/C=C/C=C2\SC(=O)NC2=O)cc1
Dengue virus
  inhibition: 18%
Prothrombin (Bos taurus)
  inhibition: 11%
Escherichia coli [1]
  inhibition: 13%
Escherichia coli [2]
  inhibition: inactive

## O=C1NC(=O)/C(=C/c2ccc(Cl)s2)N1
Dengue virus
  inhibition: 16%
Prothrombin (Bos taurus)
  inhibition: 25%
Escherichia coli [1]
  inhibition: 38%
Escherichia coli [2]
  inhibition: inactive

## O=C1NC(=S)N[C@H]1Cc1c[nH]c2ccccc12
Dengue virus
  inhibition: inactive
Prothrombin (Bos taurus)
  inhibition: inactive
Escherichia coli [1]
  inhibition: 11%
Escherichia coli [2]
  inhibition: 13%

## O=C1NC(=S)N/C1=C\c1sccc1Cl
Dengue virus
  inhibition: 46%
Prothrombin (Bos taurus)
  inhibition: 19%
Escherichia coli [1]
  inhibition: 19%
Escherichia coli [2]
  inhibition: inactive

## C/C(=C1/NC(=S)NC1=O)c1ccc(F)cc1
Dengue virus
  inhibition: inactive
Prothrombin (Bos taurus)
  inhibition: 23%
Escherichia coli [1]
  inhibition: 29%
Escherichia coli [2]
  inhibition: 18%

## O=C1NC(=S)N[C@H]1Cc1ccc(O)cc1
Dengue virus
  inhibition: inactive
Prothrombin (Bos taurus)
  inhibition: inactive
Escherichia coli [1]
  inhibition: inactive
Escherichia coli [2]
  inhibition: inactive

## O=C1NC(=O)/C(=C/c2cccc(O)c2)N1
Dengue virus
  inhibition: 27%
Prothrombin (Bos taurus)
  inhibition: 12%
Escherichia coli [1]
  inhibition: inactive
Escherichia coli [2]
  inhibition: inactive

## COc1cccc(/C=C2\SC(=O)NC2=O)c1
Dengue virus
  inhibition: 17%
Prothrombin (Bos taurus)
  inhibition: 11%
Escherichia coli [1]
  inhibition: 25%
Escherichia coli [2]
  inhibition: 10%

## O=C1NC(=S)N/C1=C\c1ccc(Br)s1
Dengue virus
  inhibition: 46%
Prothrombin (Bos taurus)
  inhibition: 17%
Escherichia coli [1]
  inhibition: 75%
Escherichia coli [2]
  inhibition: 10%

## CC(=O)N1C(=S)NC(=O)[C@H]1Cc1ccccc1
Dengue virus
  inhibition: inactive
Prothrombin (Bos taurus)
  inhibition: inactive
Escherichia coli [1]
  inhibition: 15%
Escherichia coli [2]
  inhibition: inactive

## O=C1NC(=S)SC1Cc1ccccc1 (stereo not given)
Dengue virus
  inhibition: inactive
Prothrombin (Bos taurus)
  inhibition: inactive
Escherichia coli [1]
  inhibition: 11%
Escherichia coli [2]
  inhibition: inactive

## COc1ccccc1/C=C1\NC(=S)NC1=O
Dengue virus
  inhibition: 28%
Prothrombin (Bos taurus)
  inhibition: 15%
Escherichia coli [1]
  inhibition: 10%
Escherichia coli [2]
  inhibition: 18%

## O=C1NC(=O)/C(=C/C2CCCCC2)S1
Dengue virus
  inhibition: 25%
Prothrombin (Bos taurus)
  inhibition: inactive
Escherichia coli [1]
  inhibition: inactive
Escherichia coli [2]
  inhibition: inactive

## CN(C)c1ccc(/C=C2\NC(=S)NC2=O)cc1
Dengue virus
  inhibition: 42%
Prothrombin (Bos taurus)
  inhibition: 25%
Escherichia coli [1]
  inhibition: 51%
Escherichia coli [2]
  inhibition: 75%

## COc1cc(/C=C2\SC(=O)NC2=O)ccc1O
Dengue virus
  inhibition: 19%
Prothrombin (Bos taurus)
  inhibition: 27%
Escherichia coli [1]
  inhibition: 100%
Escherichia coli [2]
  inhibition: inactive

## Cc1ccc(/C=C2\SC(O)=NC2=O)cc1
Dengue virus
  inhibition: 17%
Prothrombin (Bos taurus)
  inhibition: 18%
Escherichia coli [1]
  inhibition: inactive
Escherichia coli [2]
  inhibition: inactive

## CCCC/C=C/C1NC(=S)NC1=O (stereo not given)
Dengue virus
  inhibition: inactive
Prothrombin (Bos taurus)
  inhibition: 10%
Escherichia coli [1]
  inhibition: 64%
Escherichia coli [2]
  inhibition: inactive

## CC(=O)n1cc(/C=C2\NC(=S)NC2=O)c2ccccc21
Dengue virus
  inhibition: 43%
Prothrombin (Bos taurus)
  inhibition: 11%
Escherichia coli [1]
  inhibition: 13%
Escherichia coli [2]
  inhibition: 15%

## O=C1NC(=S)S/C1=C1/CCOc2ccccc21
Dengue virus
  inhibition: 44%
Prothrombin (Bos taurus)
  inhibition: 18%
Escherichia coli [1]
  inhibition: inactive
Escherichia coli [2]
  inhibition: inactive

## COc1ccc(/C=C2\NC(=O)NC2=O)cc1OC
Dengue virus
  inhibition: 18%
Prothrombin (Bos taurus)
  inhibition: inactive
Escherichia coli [1]
  inhibition: inactive
Escherichia coli [2]
  inhibition: inactive

## O=C1NC(=O)/C(=C/c2ccc(O)c(O)c2)S1
Dengue virus
  inhibition: 44%
Prothrombin (Bos taurus)
  inhibition: 37%
Escherichia coli [1]
  inhibition: 78%
Escherichia coli [2]
  inhibition: 90%

## O=C1NC(=O)/C(=C/c2sccc2Cl)N1
Dengue virus
  inhibition: inactive
Prothrombin (Bos taurus)
  inhibition: inactive
Escherichia coli [1]
  inhibition: inactive
Escherichia coli [2]
  inhibition: inactive
